Data as given in ChEMBL document CHEMBL1143943, “Synthesis of naphtho[2,3-a]phenoxazinium chlorides: structure-activity relationships of these heterocycles and benzo[a]phenoxazinium chlorides as new antimicrobials” (2008).
Values after ≈ are worked out from the molar mass of the structure shown. Where a name gives a salt, the structure may show the parent alone.

What was measured:
Assay type in all cases: functional
Saccharomyces cerevisiae [1] = test: Antifungal activity against Saccharomyces cerevisiae W303-1B after 48 hrs by broth microdilution assay
In short: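 NCCLS M27-A broth microdilution; S. cerevisiae W303-1B ([…], ade2, his3, leu2, trp1, ura3) at 0.5 · 10³ cells/mL initial density in RPMI 1640 with 0.165 M MOPS, pH 7.0, plus required amino acids; 30 °C. DMSO stocks diluted into medium. MIC read visually at 48 h as lowest concentration giving no detectable growth; triplicates, two independent experiments.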

Saccharomyces cerevisiae [2] = test: Antifungal activity against Saccharomyces cerevisiae W303-1B at 0.5*10^4 initial cell density after 48 hrs by broth microdilution assay
In short: (§1)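 Same yeast microdilution protocol (W303-1B, RPMI 1640/0.165 M MOPS pH 7.0 with required amino acids, 30 °C, DMSO stocks diluted into medium), but initial inoculum raised in 10-fold steps within 0.5 · 10³–0.5 · 10⁶ cells/mL. MIC taken visually after 48 h as lowest concentration with no detectable growth; triplicates, two independent experiments.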

Saccharomyces cerevisiae [3] = test: Antifungal activity against Saccharomyces cerevisiae W303-1B at 0.5*10^5 initial cell density after 48 hrs by broth microdilution assay; in short: as §1
Saccharomyces cerevisiae [4] = test: Antifungal activity against Saccharomyces cerevisiae W303-1B at 0.5*10^6 initial cell density after 48 hrs by broth microdilution assay; in short: as §1

Compound	MIC (Saccharomyces cerevisiae [1]) [µM]	also measured
CC/N=c1/cc2oc3cc(NCCC(=O)NCCCCC(NC(C)=O)C(=O)OC)c4ccccc4c3nc-2cc1C (stereo unspecified)	120 (≈ 67.2 µg/mL)	–
CC/N=c1/cc2oc3cc(N)c4ccccc4c3nc-2cc1C	15 (≈ 4.55 µg/mL)	–
C[N+](C)=c1ccc2nc3c(cc(N)c4ccccc43)oc-2c1	> 120	–
CC/N=c1/cc2oc3cc(NCCC(=O)O)c4ccccc4c3nc-2cc1C	15 (≈ 5.63 µg/mL)	–
CC[N+](CC)=c1ccc2nc3c(cc(NCCC(=O)OC)c4ccccc43)oc-2c1	15	–
CCCCCC/N=c1\ccc2nc3c(cc(Nc4ccccc4)c4ccccc43)oc-2c1	> 120	–
COC(=O)CCNc1cc2oc3cc(=[N+](C)C)ccc-3nc2c2ccccc12	> 120	–
CC/N=c1/cc2oc3cc(NCCC(=O)NC(C)C(=O)OC)c4ccccc4c3nc-2cc1C (stereo unspecified)	30 (≈ 13.8 µg/mL)	–
CC/N=c1/cc2oc3cc(NCCCOC(=O)C(NC(=O)OC(C)(C)C)C(C)C)c4ccccc4c3nc-2cc1C (stereo unspecified)	> 120	–
CC/N=c1/cc2oc3cc(NCCC(=O)NCC(=O)OC)c4ccccc4c3nc-2cc1C	120 (≈ 53.6 µg/mL)	–
CCOC(=O)CCNc1cc2oc3cc(=[N+](C)C)ccc-3nc2c2ccccc12	15	–
CC/N=c1/cc2oc3cc(NCCCC(=O)O)c4ccccc4c3nc-2cc1C	120 (≈ 46.7 µg/mL)	–
CC/N=c1/cc2oc3cc(NCCC(=O)OCC)c4ccccc4c3nc-2cc1C	15 (≈ 6.05 µg/mL)	–
CC/N=c1/cc2oc3cc(NCCCC(=O)NC(C(=O)OC)C(C)C)c4ccccc4c3nc-2cc1C (stereo unspecified)	60 (≈ 30.2 µg/mL)	–
CC/N=c1/cc2oc3cc(NCCCC(=O)OCC)c4ccccc4c3nc-2cc1C	7.5 (≈ 3.13 µg/mL)	MIC (Saccharomyces cerevisiae [2]): 7.5 µM (≈ 3.13 µg/mL); MIC (Saccharomyces cerevisiae [3]): 7.5 µM (≈ 3.13 µg/mL); MIC (Saccharomyces cerevisiae [4]): 30 µM (≈ 12.5 µg/mL)
CC[N+](CC)=c1ccc2nc3c(cc(NCCCO)c4ccccc43)oc-2c1	120	–
C[N+](C)=c1ccc2nc3c(cc(NCCC(=O)O)c4ccccc43)oc-2c1	> 120	–
C[N+](C)=c1ccc2nc3c(cc(NCCCO)c4ccccc43)oc-2c1	120	–
CCCNc1cc2oc3c/c(=N/CC)c(C)cc-3nc2c2cc3ccccc3cc12	15 (≈ 5.93 µg/mL)	–
CC/N=c1/cc2oc3cc(NCCCCl)c4ccccc4c3nc-2cc1C	3.75 (≈ 1.42 µg/mL)	MIC (Saccharomyces cerevisiae [2]): 7.5 µM (≈ 2.85 µg/mL); MIC (Saccharomyces cerevisiae [3]): 7.5 µM (≈ 2.85 µg/mL); MIC (Saccharomyces cerevisiae [4]): 15 µM (≈ 5.7 µg/mL)

Compound	MIC (Saccharomyces cerevisiae [1]) [µM]	also measured
CC/N=c1/cc2oc3cc(NCCCN)c4ccccc4c3nc-2cc1C	30 (≈ 10.8 µg/mL)	–
CC/N=c1/cc2oc3cc(NCCC(=O)NC(C(=O)OC)C(C)C)c4ccccc4c3nc-2cc1C (stereo unspecified)	30 (≈ 14.7 µg/mL)	–
C[N+](C)=c1ccc2nc3c(cc(Nc4ccccc4)c4ccccc43)oc-2c1	> 120	–
CC/N=c1/cc2oc3cc(NCCNC(=O)C(NC(=O)OC(C)(C)C)C(C)C)c4ccccc4c3nc-2cc1C (stereo unspecified)	15 (≈ 8.19 µg/mL)	–
CC/N=c1/cc2oc3cc(NCCCCl)c4cc5ccccc5cc4c3nc-2cc1C	15 (≈ 6.45 µg/mL)	–
CC/N=c1/cc2oc3cc(Nc4ccccc4)c4ccccc4c3nc-2cc1C	> 120	–
CC/N=c1/cc2oc3cc(NCCCN)c4cc5ccccc5cc4c3nc-2cc1C	60 (≈ 24.6 µg/mL)	–
CC[N+](CC)=c1ccc2nc3c(cc(N)c4ccccc43)oc-2c1 [NILE BLUE HYDROCHLORIDE]	60	–
CC/N=c1/cc2oc3cc(N)c4cc5ccccc5cc4c3nc-2cc1C	30 (≈ 10.6 µg/mL)	–
CC/N=c1/cc2oc3cc(NCCCO)c4cc5ccccc5cc4c3nc-2cc1C	15 (≈ 6.17 µg/mL)	–
CC/N=c1/cc2oc3cc(NC(=O)C(NC(=O)OC(C)(C)C)C(C)C)c4ccccc4c3nc-2cc1C (stereo unspecified)	60 (≈ 30.2 µg/mL)	–
CC/N=c1/cc2oc3cc(NCCO)c4ccccc4c3nc-2cc1C	30 (≈ 10.4 µg/mL)	–
CC/N=c1/cc2oc3cc(NCCN)c4ccccc4c3nc-2cc1C	120 (≈ 41.6 µg/mL)	–
CC[N+](CC)=c1ccc2nc3c(cc(NCCC(=O)O)c4ccccc43)oc-2c1	120	–
CC/N=c1/cc2oc3cc(NCCCC(=O)OCC)c4cc5ccccc5cc4c3nc-2cc1C	15 (≈ 7.01 µg/mL)	–
CC/N=c1/cc2oc3cc(NCCC(=O)NC(Cc4ccccc4)C(=O)OC)c4ccccc4c3nc-2cc1C (stereo unspecified)	15 (≈ 8.05 µg/mL)	–
CC/N=c1/cc2oc3cc(NCCOC(=O)C(NC(=O)OC(C)(C)C)C(C)C)c4ccccc4c3nc-2cc1C (stereo unspecified)	15 (≈ 8.2 µg/mL)	–
CC/N=c1/cc2oc3cc(NCCC(=O)NC(CCC(=O)OC)C(=O)OC)c4ccccc4c3nc-2cc1C (stereo unspecified)	120 (≈ 63.9 µg/mL)	–
CC/N=c1/cc2oc3cc(NCCC(=O)OC)c4ccccc4c3nc-2cc1C	15 (≈ 5.84 µg/mL)	–
CC/N=c1/cc2oc3cc(NCCCO)c4ccccc4c3nc-2cc1C	60 (≈ 21.7 µg/mL)	–
